Experimental data reported in ChEMBL document CHEMBL5104108, “Concise synthesis and biological activity evaluation of novel pyrazinyl-aryl urea derivatives against several cancer cell lines, which can especially induce T24 apoptotic and necroptotic cell death” (RSC Med Chem, 2022).
The source made the active and inactive calls. The calls are words filed in the database; no cut-off is given here.

Tests used:
MGC-803 = experiment: Antiproliferative activity against human MGC-803 cells measured after 48 hrs by MTT assay; assay type: functional, cell-based; settings: MGC-803, 48 h
Procedure, shortened: (§1)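 Cells seeded 5 × 10^3 per well, grown overnight at 37 °C, then exposed to compound at final 1–40 μM (1, 2.5, 5, 7.5, 10, 12.5, 15, 20, 30, 40 μM) for the stated period. MTT added, 4 h at 37 °C, formazan dissolved in DMSO, absorbance read. IC50 = concentration killing 50% of cells relative to untreated control; mean ± S.D. of four independent experiments.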

HepG2 = experiment: Antiproliferative activity against human HepG2 cells measured after 48 hrs by MTT assay; assay type: functional, cell-based; settings: HepG2, 48 h; procedure, shortened: as §1
[1] = Antiproliferative activity against human HCV-29 cells measured after 48 hrs by MTT assay; assay type: functional, cell-based; settings: HCV-29, 48 h; procedure, shortened: as §1
T-24 [2] = experiment: Antiproliferative activity against human T24 cells measured after 48 hrs by MTT assay; assay type: functional, cell-based; settings: T-24, 48 h; procedure, shortened: as §1
[3] = Selectivity index, ratio IC50 for antiproliferative activity against human HCV-29 cells over IC50 for antiproliferative activity against human T24 cells; assay type: toxicity, cell-based; settings: HCV-29 cells versus T24 cells
Procedure, shortened: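 MTT assay, 48 h exposure at final 1–40 μM in T24 and normal bladder epithelial HCV29 cells (5 × 10^3/well, seeded overnight, 37 °C). MTT added for 4 h and formazan dissolved in DMSO. IC50 taken relative to untreated control, four parallel samples. SI = IC50(HCV29)/IC50(T24).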

T-24 [4] = experiment: Down-regulation of p-RIPK1 expression in human T24 cells at 7.5 to 10 uM measured after 16 hrs by Western blot analysis; assay type: functional, cell-based; settings: dose 7.5-10 µM
Procedure, shortened: (§2)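 T24 cells co-incubated 16 h with or without Nec-1 (60 μM). Lysates quantified by BCA, 40 μg protein resolved by SDS-PAGE, transferred to PVDF, probed with primary and peroxidase-conjugated secondary antibodies, detected by ECL. Band gray values normalized to β-actin loading control.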

[5] = AUMC in Sprague-Dawley rat at 12 mg/kg, IG measured HPLC analysis; assay type: ADME, organism-based; settings: in vivo, po
[6] = AUC (0 to 48 hrs) in Sprague-Dawley rat at 12 mg/kg, IG measured HPLC analysis; assay type: ADME, organism-based; parameters: time < 48 hr, dose 12 mg/kg, route ig; settings: in vivo, po
T-24 [7] = experiment: Down-regulation of p-MLKL expression in human T24 cells at 7.5 to 10 uM measured after 16 hrs by Western blot analysis; assay type: functional, cell-based; settings: dose 7.5-10 µM; procedure, shortened: as §2
T-24 [8] = experiment: Down-regulation of p-RIPK3 expression in human T24 cells at 7.5 to 10 uM measured after 16 hrs by Western blot analysis; assay type: functional, cell-based; settings: dose 7.5-10 µM; procedure, shortened: as §2
[9] = MRT (0 to 48 hrs) in Sprague-Dawley rat at 12 mg/kg, IG measured HPLC analysis; assay type: ADME, organism-based; settings: in vivo, po
Procedure, shortened: (§3)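 Fasted (12 h) male-unspecified Sprague-Dawley rats (250 ± 20 g), n = 6 per group. Single intragastric dose of suspension (2 mg mL−1 in Tween 80/0.9% NaCl 1.5:5 v/v). Orbital blood drawn at 0.5–48 h and plasma assayed by reversed-phase C18 HPLC-UV. One-compartment fit, weight 1.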

[10] = Absorption rate constant in Sprague-Dawley rat at 12 mg/kg, IG measured HPLC analysis; assay type: ADME, organism-based; settings: in vivo, po
[11] = Half-life in Sprague-Dawley rat at 12 mg/kg, IG measured HPLC analysis; assay type: ADME, organism-based; settings: in vivo, po
[12] = Clearance in Sprague-Dawley rat at 12 mg/kg, IG measured HPLC analysis; assay type: ADME, organism-based; settings: in vivo, po
T-24 [13] = experiment: Down-regulation of RIPK3 expression in human T24 cells at 7.5 to 10 uM measured after 16 hrs by Western blot analysis; assay type: functional, cell-based; settings: dose 7.5-10 µM; procedure, shortened: as §2
[14] = Cmax in Sprague-Dawley rat at 12 mg/kg, IG measured HPLC analysis; assay type: ADME, organism-based; parameters: dose 12 mg/kg, route ig; settings: in vivo, po
[15] = Tmax in Sprague-Dawley rat at 12 mg/kg, IG measured HPLC analysis; assay type: ADME, organism-based; settings: in vivo, po; procedure, shortened: as §3
T-24 [16] = experiment: Down-regulation of RIPK1 expression in human T24 cells at 7.5 to 10 uM measured after 16 hrs by Western blot analysis; assay type: functional, cell-based; settings: dose 7.5-10 µM; procedure, shortened: as §2
T-24 [17] = experiment: Down-regulation of RIPK2 expression in human T24 cells at 7.5 to 10 uM measured after 16 hrs by Western blot analysis; assay type: functional, cell-based; settings: dose 7.5-10 µM; procedure, shortened: as §2
T-24 [18] = experiment: Down-regulation of MLKL expression in human T24 cells at 7.5 to 10 uM measured after 16 hrs by Western blot analysis; assay type: functional, cell-based; settings: dose 7.5-10 µM; procedure, shortened: as §2

Row | SMILES | IC50 (MGC-803) | IC50 (HepG2) | IC50 [1] | IC50 (T-24 [2]) | SI [3] | other results
1 | O=C(Nc1cccc(CNc2nccnc2Cl)c1)NC1CCCCC1 | > 40 µM | > 40 µM | > 40 µM | > 40 µM |  | 
2 | Cc1ccc(NC(=O)Nc2cccc(CNc3nccnc3Cl)c2)cc1Cl | 17.5 µM | 11.3 µM | 21.5 µM | 7.39 µM | 2.91 | 
3 | O=C(Nc1cccc(CNc2nccnc2Cl)c1)Nc1ccc(Cl)cc1Br | 7.48 µM | 6.72 µM | 24 µM | 6.65 µM | 3.61 | 
4 | O=C(Nc1cccc(CNc2nccnc2Cl)c1)Nc1cccc(C(F)(F)F)c1 | 7.29 µM | 6.21 µM | 28.7 µM | 5.08 µM | 5.64 | 
5 | COc1ccccc1NC(=O)Nc1cccc(CNc2nccnc2Cl)c1 | 12.2 µM | 13.7 µM | 18.2 µM | 10.4 µM | 1.74 | 
6 | CN(C)c1ccc(NC(=O)Nc2cccc(CNc3nccnc3Cl)c2)cc1 | 11.5 µM | > 40 µM | > 40 µM | 20.2 µM |  | 
7 | Cc1ccc(NC(=O)Nc2cccc(CNc3nccnc3Cl)c2)cc1 | 11.9 µM | 11.5 µM | 20.1 µM | 9.82 µM | 2.05 | 
8 | Cc1ccccc1NC(=O)Nc1cccc(CNc2nccnc2Cl)c1 | 14 µM | 15.3 µM | 33.6 µM | 13.6 µM | 2.47 | 
9 | O=C(Nc1cccc(CNc2nccnc2Cl)c1)Nc1cccc2ccccc12 | 32.7 µM | > 40 µM | > 40 µM | > 40 µM |  | 
10 | CCc1ccccc1NC(=O)Nc1cccc(CNc2nccnc2Cl)c1 | 9.37 µM | 7.86 µM | 16.4 µM | 8.72 µM | 1.88 | 
11 | CS(=O)(=O)c1ccc(NC(=O)Nc2cccc(CNc3nccnc3Cl)c2)cc1 | 12.3 µM | 15.1 µM | > 40 µM | 29.3 µM |  | 
12 | Nc1ccn([C@@H]2O[C@H](CO)[C@@H](O)C2(F)F)c(=O)n1 [GEMCITABINE] |  |  | 21.5 µM |  | 2.12 | 
13 | O=C(Nc1cccc(CNc2nccnc2Cl)c1)NC1CCCC1 | 23.4 µM | 18.4 µM | > 40 µM | > 40 µM |  | 
14 | Cc1ccc(NC(=O)Nc2cccc(CNc3nccnc3Cl)c2)cc1C | 9.87 µM | 10.7 µM | 12.8 µM | 8.93 µM | 1.43 | 
15 | Cc1cccc(NC(=O)Nc2cccc(CNc3nccnc3Cl)c2)c1 | 14.6 µM | 11.2 µM | 28.3 µM | 9.57 µM | 2.96 | 
16 | CNC(=O)c1cc(Oc2ccc(NC(=O)Nc3ccc(Cl)c(C(F)(F)F)c3)c(F)c2)ccn1 [REGORAFENIB] | 9.46 µM | 10.4 µM | 12.9 µM | 5.98 µM | 2.16 | Activity (T-24 [4]): Active; AUMC [5]: 737185 hr2.ng/ml; AUC(0-t) at 48 h [6]: 50700 ng·h/mL; Activity (T-24 [7]): Active; Activity (T-24 [8]): Active; MRT last [9]: 7.29 h; Ka [10]: 0.138 h⁻¹; half-life [11]: 5.06 h; CL/F [12]: 0.986 mL/min; Activity (T-24 [13]): Active; Cmax [14]: 3100 ng/mL; Tmax [15]: 8.07 h; Activity (T-24 [16]): Active; Activity (T-24 [17]): Active; Activity (T-24 [18]): Active
17 | COc1ccc(NC(=O)Nc2cccc(CNc3nccnc3Cl)c2)cc1 | 9.24 µM | 12 µM | 20.9 µM | 9.82 µM | 2.13 | 
18 | O=C(Nc1ccccc1)Nc1cccc(CNc2nccnc2Cl)c1 | 16.3 µM | 15.6 µM | 36.2 µM | 19.8 µM | 1.83 | 
19 | Cc1ccc(NC(=O)Nc2cccc(CNc3nccnc3Cl)c2)c(C)c1 | 10.1 µM | 9.29 µM | 23.8 µM | 9.23 µM | 2.58 | 

Second part, led by results:

Row | IC50 (MGC-803) | IC50 (HepG2) | SMILES | IC50 [1] | IC50 (T-24 [2]) | SI [3] | other results
20 | 4.82 µM | 7.55 µM | CC(C)(C)c1ccc(NC(=O)Nc2cccc(CNc3nccnc3Cl)c2)cc1 | 15.3 µM | 6.01 µM | 2.54 | 
21 | 6.44 µM | 10.5 µM | O=C(Nc1cccc(CNc2nccnc2Cl)c1)Nc1ccccc1F | 25.1 µM | 7.45 µM | 3.37 | 
22 | 5.02 µM | 6.75 µM | O=C(Nc1cccc(CNc2nccnc2Cl)c1)Nc1ccc(F)c(Cl)c1 | 24.7 µM | 4.99 µM | 4.94 | 
23 | 4.98 µM | 8.35 µM | O=C(Nc1ccc(Cl)cc1)Nc1cccc(CNc2nccnc2Cl)c1 | 19.4 µM | 5.47 µM | 3.54 | 
24 | 6.13 µM | 10.8 µM | CCc1cccc(CC)c1NC(=O)Nc1cccc(CNc2nccnc2Cl)c1 | 18.7 µM | 6.39 µM |  | 
25 | 7.24 µM | 7.05 µM | CCOc1ccc(NC(=O)Nc2cccc(CNc3nccnc3Cl)c2)cc1 | 30.5 µM | 9.08 µM | 3.36 | 
26 | 7.13 µM | 8.56 µM | O=C(Nc1cccc(CNc2nccnc2Cl)c1)Nc1ccccc1Cl | 28.1 µM | 6.68 µM | 4.21 | 
27 | 6.43 µM | 7.23 µM | O=C(Nc1cccc(CNc2nccnc2Cl)c1)Nc1ccc(Cl)cc1Cl | 25.4 µM | 5.74 µM | 4.42 | 
28 | 4.97 µM | 6.17 µM | O=C(Nc1cccc(CNc2nccnc2Cl)c1)Nc1ccc(Cl)c(Cl)c1 | 27.2 µM | 5.21 µM | 5.22 | 
29 | 5.33 µM | 9.14 µM | O=C(Nc1cccc(Cl)c1)Nc1cccc(CNc2nccnc2Cl)c1 | 21.4 µM | 6.81 µM | 3.14 | 
